The text below walks through data of ChEMBL document CHEMBL1134468 (J Med Chem, 2001).

The target in test [1] is T1, Neuropeptide Y receptor type 4 (Homo sapiens, UniProt P50391). Description: Agonist potency for the inhibition of Forskolin stimulated cAMP synthesis in cells expressing cloned Y4 receptors(no effect at <20000 nM). In kind it is functional. Put shortly: (§1)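 Inhibition of forskolin-driven cAMP synthesis in cells expressing the Y4 receptor, with PP run as the reference control.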

The target of test [2] is T2, Neuropeptide Y receptor type 5 (Homo sapiens, UniProt Q15761).
T2 sequence (Q15761 whole entry): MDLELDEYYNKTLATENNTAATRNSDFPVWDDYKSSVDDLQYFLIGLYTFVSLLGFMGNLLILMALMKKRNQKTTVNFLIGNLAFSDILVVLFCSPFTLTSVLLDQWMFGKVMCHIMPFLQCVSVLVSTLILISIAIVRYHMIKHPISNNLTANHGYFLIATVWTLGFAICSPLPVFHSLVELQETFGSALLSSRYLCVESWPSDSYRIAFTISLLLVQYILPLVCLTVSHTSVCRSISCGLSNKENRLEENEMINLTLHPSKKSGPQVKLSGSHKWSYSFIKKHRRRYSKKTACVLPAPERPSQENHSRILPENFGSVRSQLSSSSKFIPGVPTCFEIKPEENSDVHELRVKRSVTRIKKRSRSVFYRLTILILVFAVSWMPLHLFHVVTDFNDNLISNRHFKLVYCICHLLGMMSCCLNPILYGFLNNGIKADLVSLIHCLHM
Description: Agonist potency for the inhibition of Forskolin stimulated cAMP synthesis in cells expressing cloned Y5 receptors(no effect at <20000 nM). In kind it is functional.

Test [3] deals with Neuropeptide Y receptor type 2 (Homo sapiens) (UniProt P49146). The experiment in a line: Agonist potency for the inhibition of Forskolin stimulated cAMP synthesis in cells expressing cloned Y2 receptors; no effect means no agonist activity at <20 000 nM.
Test [4] deals with T3, Neuropeptide Y receptor type 1 (Homo sapiens, UniProt P25929).
T3 sequence (P25929 whole entry): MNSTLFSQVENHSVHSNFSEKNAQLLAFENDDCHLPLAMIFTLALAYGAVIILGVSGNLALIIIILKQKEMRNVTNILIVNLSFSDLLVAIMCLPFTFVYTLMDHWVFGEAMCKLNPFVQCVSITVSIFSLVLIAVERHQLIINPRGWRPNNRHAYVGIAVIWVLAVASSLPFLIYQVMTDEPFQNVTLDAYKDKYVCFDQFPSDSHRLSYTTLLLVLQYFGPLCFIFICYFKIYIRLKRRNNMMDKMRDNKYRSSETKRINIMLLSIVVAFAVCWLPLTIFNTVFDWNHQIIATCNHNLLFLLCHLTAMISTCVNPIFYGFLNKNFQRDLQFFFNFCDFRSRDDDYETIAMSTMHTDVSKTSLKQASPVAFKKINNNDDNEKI
The experiment in a line: Affinity for cloned Y1 receptor using [125I]PYY as radioligand.

Test [5] deals with T4, Neuropeptide Y receptor type 1 (Homo sapiens) (UniProt P25929).
T4 sequence (whole entry): T3 sequence (P25929 whole entry)
Description: Selectivity ratio of Y1/Y2/Y4/Y5; 1/790/3/1640.

The target in test [6] is T1, Neuropeptide Y receptor type 4. Description: Agonist potency for the inhibition of Forskolin stimulated cAMP synthesis in cells expressing cloned Y4 receptors. In kind it is functional. Put shortly: as §1
Test [7] concerns the target T2, Neuropeptide Y receptor type 5. Description: Agonist potency for the inhibition of Forskolin stimulated cAMP synthesis in cells expressing cloned Y5 receptors. In kind it is functional.
For test [8], the target named is T5, Neuropeptide Y receptor type 2 (Homo sapiens, UniProt P49146).
T5 sequence (P49146 whole entry): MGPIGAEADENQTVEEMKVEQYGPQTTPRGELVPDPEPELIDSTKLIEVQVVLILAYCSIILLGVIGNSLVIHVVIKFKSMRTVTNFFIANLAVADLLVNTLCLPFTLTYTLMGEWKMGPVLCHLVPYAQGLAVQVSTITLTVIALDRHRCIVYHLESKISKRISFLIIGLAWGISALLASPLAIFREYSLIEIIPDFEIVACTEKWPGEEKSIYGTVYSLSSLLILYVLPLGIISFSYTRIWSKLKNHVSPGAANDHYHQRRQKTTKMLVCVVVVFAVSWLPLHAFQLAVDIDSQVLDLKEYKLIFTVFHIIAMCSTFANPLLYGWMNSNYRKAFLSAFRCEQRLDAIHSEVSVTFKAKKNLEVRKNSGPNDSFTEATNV
The experiment in a line: Agonist potency for the inhibition of Forskolin stimulated cAMP synthesis in cells expressing cloned Y2 receptors. In kind it is functional.

Test [9] addresses T2, Neuropeptide Y receptor type 5. The experiment in a line: Affinity for cloned Y5 receptor using [125I]PYY as radioligand.
Test [10] deals with T5, Neuropeptide Y receptor type 2. Description: Affinity for cloned Y2 receptor using [125I]PYY as radioligand.
For test [11], the target named is T1, Neuropeptide Y receptor type 4. Description: Affinity for cloned Y4 receptor using [125I]PP as radioligand.
Test [12] can be described thus: Selectivity ratio of Y1/Y2/Y4/Y5; 1/3840/120/2450.
Test [13] concerns the target T4, Neuropeptide Y receptor type 1 (Homo sapiens). Description: Antagonist potency for the inhibition of Forskolin stimulated cAMP synthesis in cells expressing cloned Y1 receptors. In kind it is functional.

Where a SMILES comes first, the peptide text is derived from it. Bridges are numbered along the chain shown (N, C = ends). Roman numbers before positions name the chains, in order. [ ]: non-standard residue; d: D form. Dap = NC[C@H](N)C(=O)O

T1 sequence (P50391 whole entry): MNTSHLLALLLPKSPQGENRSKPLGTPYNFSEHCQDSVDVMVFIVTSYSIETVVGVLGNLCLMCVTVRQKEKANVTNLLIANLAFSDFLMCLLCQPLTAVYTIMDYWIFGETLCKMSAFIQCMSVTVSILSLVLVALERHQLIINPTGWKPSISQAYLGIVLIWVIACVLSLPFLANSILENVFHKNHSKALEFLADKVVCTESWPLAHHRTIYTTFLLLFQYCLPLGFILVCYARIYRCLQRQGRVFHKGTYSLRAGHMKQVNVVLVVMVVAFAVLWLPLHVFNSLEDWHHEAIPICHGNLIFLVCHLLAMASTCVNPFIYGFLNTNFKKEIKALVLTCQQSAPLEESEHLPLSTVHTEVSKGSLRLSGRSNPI

As for `CC[C@H](C)[C@H](N)C(=O)N[C@H]1CCC(=O)NC[C@@H](C(=O)N[C@@H](Cc2ccc(O)cc2)C(=O)N[C@@H](CCCN=C(N)N)C(=O)N[C@@H](CC(C)C)C(=O)N[C@@H](CCCN=C(N)N)CN[C@@H](Cc2ccc(O)cc2)C(N)=O)NC(=O)[C@@H]2CCCN2C(=O)[C@@H](NC(=O)[C@@H](N)[C@@H](C)CC)CCC(=O)NC[C@@H](C(=O)N[C@@H](Cc2ccc(O)cc2)C(=O)N[C@@H](CCCN=C(N)N)C(=O)N[C@@H](CC(C)C)C(=O)N[C@@H](CCCN=C(N)N)CN[C@@H](Cc2ccc(O)cc2)C(N)=O)NC(=O)[C@@H]2CCCN2C1=O`, the EC50 result in test [1], in test [2] and in [3] was “Not Active” in each case.

Consider `CC[C@H](C)[C@H](N)C(=O)N[C@H]1CCC(=O)NC[C@@H](C(=O)N[C@@H](Cc2ccc(O)cc2)C(=O)N[C@@H](CCCN=C(N)N)C(=O)N[C@@H](CC(C)C)C(=O)N[C@@H](CCCN=C(N)N)C(=O)N[C@@H](Cc2ccc(O)cc2)C(N)=O)NC(=O)[C@@H]2CCCN2C(=O)[C@@H](NC(=O)[C@@H](N)[C@@H](C)CC)CCC(=O)NC[C@@H](C(=O)N[C@@H](Cc2ccc(O)cc2)C(=O)N[C@@H](CCCN=C(N)N)C(=O)N[C@@H](CC(C)C)C(=O)N[C@@H](CCCN=C(N)N)C(=O)N[C@@H](Cc2ccc(O)cc2)C(N)=O)NC(=O)[C@@H]2CCCN2C1=O` (I: H-IEP[Dap]YRLRY-NH2 / II: H-IEP[Dap]YRLRY-NH2; amide I:2-II:4, I:4-II:2), for which the Ki amounted to 0.07 nM in [4], 115 nM in test [9], 55 nM in [10] and 0.26 nM in [11]. Also, the Selectivity result in test [5] is on record as “Y1/Y4/Y2/Y5”. For the same molecule, the EC50 in [6] is 2.5 nM; in test [7] it was 2050 nM; in test [8], 983 nM.

In the case of `CC[C@H](C)[C@H](N)C(=O)N[C@H]1CCC(=O)NC[C@@H](C(=O)N[C@@H](Cc2ccc(O)cc2)C(=O)N[C@@H](CCCN=C(N)N)C(=O)N[C@@H](CC(C)C)C(=O)N[C@@H](CCCN=C(N)N)C(=O)N[C@@H](Cc2ccc(O)cc2)C(=O)OC)NC(=O)[C@@H]2CCCN2C(=O)[C@H](NC(=O)[C@@H](N)[C@@H](C)CC)CCC(=O)NC[C@H](C(=O)N[C@@H](Cc2ccc(O)cc2)C(=O)N[C@@H](CCCN=C(N)N)C(=O)N[C@@H](CC(C)C)C(=O)N[C@@H](CCCN=C(N)N)C(=O)N[C@@H](Cc2ccc(O)cc2)C(=O)OC)NC(=O)[C@@H]2CCCN2C1=O`, in test [12], the Selectivity entry was “Y1/Y4/Y5/Y2”. The antagonist dissociation constant (Kb) in test [13] was 0.19 nM.
